Measured values from ChEMBL document CHEMBL3124843, “Synthesis, cytostatic, antimicrobial, and anti-HCV activity of 6-substituted 7-(het)aryl-7-deazapurine ribonucleosides” (J Med Chem, 2014).
The source made the active and inactive calls. No rule for the calls is given here.

Assays:
Escherichia coli [1] = experiment: Antibacterial activity against multi-resistant Escherichia coli C/16702 after 24 hrs; assay type: functional, organism-based
[2] = Cytostatic activity against human CEM-DNR-bulk cells after 72 hrs by MTT assay; assay type: functional, cell-based
How it was run: (§1)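 IC50 is the concentration that cuts cell growth by 50%, read by quantitative metabolic MTT staining after a 3-day treatment. The resistant sublines were made by raising the concentration of the cytotoxic drug step by step. CEM-DNR-bulk (daunorubicin-selected) stably overexpresses mrp-1. K562-TAX (paclitaxel-selected) expresses only mdr-1. HCT116p53−/− carries null p53 alleles. BJ and MRC-5 are nonmalignant fibroblasts.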

Hepatitis C virus [3] = experiment: Antiviral activity against Hepatitis C virus subtype 1b infected in human HuH7 cells; assay type: functional, organism-based, Hepacivirus hominis; settings: genotype 1b, Huh-7
Candida parapsilosis = experiment: Antifungal activity against Candida parapsilosis after 48 hrs; assay type: functional, organism-based
Candida tropicalis = experiment: Antifungal activity against Candida tropicalis after 48 hrs; assay type: functional, organism-based
K562 [4] = experiment: Cytostatic activity against human K562 cells after 72 hrs by MTT assay; assay type: functional, cell-based; settings: K562, 72 h; how it was run: as §1
Staphylococcus aureus [5] = experiment: Antibacterial activity against Staphylococcus aureus CCM 3953 after 24 hrs; assay type: functional, organism-based
A549 = experiment: Cytostatic activity against human A549 cells after 72 hrs by MTT assay; assay type: functional, cell-based; settings: A549, 72 h; how it was run: as §1
CCRF-CEM = experiment: Cytostatic activity against human CCRF-CEM cells after 72 hrs by MTT assay; assay type: functional, cell-based; how it was run: as §1
Pseudomonas aeruginosa [6] = experiment: Antibacterial activity against Pseudomonas aeruginosa CCM 3955 after 24 hrs; assay type: functional, organism-based
Hepatitis C virus [7] = experiment: Antiviral activity against Hepatitis C virus subtype 2a infected in human HuH7 cells; assay type: functional, organism-based, Hepacivirus hominis; settings: genotype 2a, Huh-7
[8] = Cytotoxicity against human HuH7 cells infected with Hepatitis C virus subtype 1b; assay type: cell-based, Huh-7
HCT-116 [9] = experiment: Cytostatic activity against human HCT116 cells after 72 hrs by MTT assay; assay type: functional, cell-based; settings: HCT-116, 72 h; how it was run: as §1
HCT-116 [10] = experiment: Cytostatic activity against p53-deficient human HCT116 cells after 72 hrs by MTT assay; assay type: functional, cell-based; settings: HCT-116, 72 h; how it was run: as §1
HepG2 = experiment: Antiproliferative activity against human HepG2 cells after 72 hrs by XTT assay; assay type: functional, cell-based; settings: HepG2, 72 h
Escherichia coli [11] = experiment: Antibacterial activity against Escherichia coli CCM 3954 after 24 hrs; assay type: functional, organism-based
Candida albicans = experiment: Antifungal activity against Candida albicans after 48 hrs; assay type: functional, organism-based
Enterococcus faecalis = experiment: Antibacterial activity against Enterococcus faecalis CCM 4224 after 24 hrs; assay type: functional, organism-based
BJ = experiment: Cytostatic activity against human BJ cells after 72 hrs by MTT assay; assay type: ADME, cell-based; how it was run: as §1
[12] = tested on: Staphylococcus haemolyticus; experiment: Antibacterial activity against methicillin-resistant Staphylococcus haemolyticus A/16568 after 24 hrs; assay type: functional, organism-based
[13] = Antiproliferative activity against human HeLaS3 cells after 72 hrs by XTT assay; assay type: functional, cell-based; settings: HeLa S3, 72 h
How it was run: (§2)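 Antiproliferative test on HL-60 promyelocytic leukemia and HeLa S3 cervical carcinoma cells growing in liquid suspension.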

[14] = Cytotoxicity against human HuH7 cells infected with Hepatitis C virus subtype 2a; assay type: cell-based, Huh-7
Staphylococcus aureus [15] = experiment: Antibacterial activity against methicillin-resistant Staphylococcus aureus MRSA 4591 after 24 hrs; assay type: functional, organism-based
Pichia kudriavzevii = experiment: Antifungal activity against Candida crusei after 48 hrs; assay type: functional, organism-based
HL-60 = experiment: Antiproliferative activity against human HL60 cells after 72 hrs by XTT assay; assay type: functional, cell-based; settings: HL-60, 72 h; how it was run: as §2
K562 [16] = experiment: Cytostatic activity against paclitaxel-resistant human K562 cells after 72 hrs by MTT assay; assay type: functional, cell-based; settings: K562, 72 h; how it was run: as §1
Pseudomonas aeruginosa [17] = experiment: Antibacterial activity against multi-resistant Pseudomonas aeruginosa A/16575 after 24 hrs; assay type: functional, organism-based
MRC5 = experiment: Cytostatic activity against human MRC5 cells after 72 hrs by MTT assay; assay type: ADME, cell-based; settings: MRC5, 72 h; how it was run: as §1

| SMILES | Activity (Escherichia coli [1]) | IC50 [2] [µM] | EC50 (Hepatitis C virus [3]) [µM] | Activity (Candida parapsilosis) | Activity (Candida tropicalis) | IC50 (K562 [4]) [µM] | Activity (Staphylococcus aureus [5]) | IC50 (A549) [µM] | IC50 (CCRF-CEM) [µM] | Activity (Pseudomonas aeruginosa [6]) | EC50 (Hepatitis C virus [7]) [µM] | CC50 [8] [µM] | IC50 (HCT-116 [9]) [µM] | IC50 (HCT-116 [10]) [µM] | IC50 (HepG2) [µM] | Activity (Escherichia coli [11]) | Activity (Candida albicans) | Activity (Enterococcus faecalis) | IC50 (BJ) [µM] | Activity [12] | other results |
| --- | --- | --- | --- | --- | --- | --- | --- | --- | --- | --- | --- | --- | --- | --- | --- | --- | --- | --- | --- | --- | --- |
| C#Cc1cn([C@@H]2O[C@H](CO)[C@@H](O)[C@H]2O)c2ncnc(C)c12 | inactive | 0.16 | 0.23 | inactive | inactive | 6.92 | inactive | 19.2 | 5.6 | inactive | 21.6 | > 44 | > 20 | > 20 | 0.29 | inactive | inactive | inactive | 0.05 | inactive | IC50 [13]: 14.7 µM; CC50 [14]: > 44 µM; Activity (Staphylococcus aureus [15]): inactive; Activity (Pichia kudriavzevii): inactive; IC50 (HL-60): 1.11 µM; IC50 (K562 [16]): 0.11 µM; Activity (Pseudomonas aeruginosa [17]): inactive; IC50 (MRC5): 1.44 µM |
| Cc1ncnc2c1c(-c1ccsc1)cn2[C@@H]1O[C@H](CO)[C@@H](O)[C@H]1O | inactive | 8.56 | 4.47 | inactive | inactive | 0.32 | inactive | > 20 | 11.2 | inactive | > 44 | > 44 | 0.46 | 1.43 | 4.72 | inactive | inactive | inactive | 96.9 | inactive | IC50 [13]: 14.3 µM; CC50 [14]: > 44 µM; Activity (Staphylococcus aureus [15]): inactive; Activity (Pichia kudriavzevii): inactive; IC50 (HL-60): 0.35 µM; IC50 (K562 [16]): 5.55 µM; Activity (Pseudomonas aeruginosa [17]): inactive; IC50 (MRC5): > 100 µM |
| CNc1ncnc2c1c(-c1ccccc1)cn2[C@@H]1O[C@H](CO)[C@@H](O)[C@H]1O | inactive | > 20 | > 44 | inactive | inactive | > 20 | inactive | > 20 | > 20 | inactive | > 44 | > 44 | > 20 | > 100 | > 20 | inactive | inactive | inactive | > 100 | inactive | IC50 [13]: > 20 µM; CC50 [14]: > 44 µM; Activity (Staphylococcus aureus [15]): inactive; Activity (Pichia kudriavzevii): inactive; IC50 (HL-60): > 20 µM; IC50 (K562 [16]): > 20 µM; Activity (Pseudomonas aeruginosa [17]): inactive; IC50 (MRC5): > 100 µM |
| Nc1nc(N)c2c(-c3cc4ccccc4o3)cn([C@@H]3O[C@H](CO)[C@@H](O)[C@H]3O)c2n1 | inactive | > 20 | 5.58 | inactive | inactive | 18.6 | inactive | > 20 | > 20 | inactive | 11.5 | > 44 | > 20 | 14 | > 20 | inactive | inactive | inactive | > 100 | inactive | IC50 [13]: > 20 µM; CC50 [14]: > 44 µM; Activity (Staphylococcus aureus [15]): inactive; Activity (Pichia kudriavzevii): inactive; IC50 (HL-60): > 15 µM; IC50 (K562 [16]): > 20 µM; Activity (Pseudomonas aeruginosa [17]): inactive; IC50 (MRC5): 78.5 µM |
| COc1ncnc2c1c(-c1cc3ccccc3o1)cn2[C@@H]1O[C@H](CO)[C@@H](O)[C@H]1O | inactive | 10.8 | 2.64 | inactive | inactive | 20.9 | inactive | 17.7 | 5.37 | inactive | 10.2 | > 44 | 13.8 | 14.5 | > 20 | inactive | inactive | inactive | 22.4 | inactive | IC50 [13]: 9.24 µM; CC50 [14]: > 44 µM; Activity (Staphylococcus aureus [15]): inactive; Activity (Pichia kudriavzevii): inactive; IC50 (HL-60): 4.47 µM; IC50 (K562 [16]): 13.1 µM; Activity (Pseudomonas aeruginosa [17]): inactive; IC50 (MRC5): 65.6 µM |
| CNc1ncnc2c1c(-c1ccsc1)cn2[C@@H]1O[C@H](CO)[C@@H](O)[C@H]1O | inactive | > 20 | > 44 | inactive | inactive | > 20 | inactive | > 20 | > 20 | inactive | > 44 | > 44 | > 20 | > 20 | > 20 | inactive | inactive | inactive | > 100 | inactive | IC50 [13]: > 20 µM; CC50 [14]: > 44 µM; Activity (Staphylococcus aureus [15]): inactive; Activity (Pichia kudriavzevii): inactive; IC50 (HL-60): > 20 µM; IC50 (K562 [16]): > 20 µM; Activity (Pseudomonas aeruginosa [17]): inactive; IC50 (MRC5): > 100 µM |
